Screens deposited in PubChem BioAssay by several laboratories.
STK33 inh = blocks human STK33 kinase activity; purified STK33, MBP phosphorylation, ADP-Glo luminescence; inhibition, % at 10 µM; 320,000 tested, 0.073% active; AID 2661;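 active = inhibition at or above 25%, using the most active replicate where run in duplicate; inactive = inhibition below 25%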
Target sequence (Q9BYT3 whole entry, looked up): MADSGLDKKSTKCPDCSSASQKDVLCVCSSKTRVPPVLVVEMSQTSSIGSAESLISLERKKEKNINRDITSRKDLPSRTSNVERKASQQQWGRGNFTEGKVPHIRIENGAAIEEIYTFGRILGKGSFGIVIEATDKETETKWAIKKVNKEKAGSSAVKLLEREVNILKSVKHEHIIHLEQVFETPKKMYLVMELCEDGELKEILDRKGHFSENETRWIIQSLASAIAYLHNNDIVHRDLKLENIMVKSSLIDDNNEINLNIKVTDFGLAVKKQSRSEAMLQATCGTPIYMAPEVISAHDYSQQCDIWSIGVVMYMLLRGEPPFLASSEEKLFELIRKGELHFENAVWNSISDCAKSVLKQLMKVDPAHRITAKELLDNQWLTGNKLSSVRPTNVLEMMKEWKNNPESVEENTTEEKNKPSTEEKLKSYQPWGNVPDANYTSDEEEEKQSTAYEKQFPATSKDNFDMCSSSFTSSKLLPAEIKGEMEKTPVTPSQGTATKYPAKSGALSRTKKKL
Efflux pump inh = blocks antifungal efflux pumps in multiplex yeast assay; AID 485275; 330,000 tested, 0.44% active; S. cerevisiae Candida pump triplex, Nile Red efflux; inhibition, % at 10 µM;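 active = plate passing quality check with inhibition over a set limit, or well fluorescence over plate mean plus 4 SD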;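 also: Nile Red retained in pooled yeast measured as flow cytometry median fluorescence; 0% = buffer negative control and 100% = Enniatin B positive control; higher means more Nile Red kept so more efflux inhibition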
GSK3A inh = human GSK-3 alpha kinase inhibition. AID 2650. ADP-Glo luminescence, 60 min. inhibition, % at 10 µM. 320,000 tested, 0.1% active;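 active = more than half of replicates show inhibition above 20%; inconclusive = some but at most half of replicates above 20% inhibition; inactive = no replicate shows inhibition above 20%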;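 also: GST-tagged GSK-3 alpha with peptide substrate and 25 µM ATP; 0% = DMSO neutral wells and 100% = GW8510 positive control wells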
GSK3beta inhib = blocks human GSK3beta kinase activity; P49841; GST-GSK3beta kinase, ADP-Glo luminescence, 60 min; hits give low values; activity score (negative = inhibition), % at 10 µM; 300,000 tested, 0.038% active;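 active = more than half of replicate wells score below -50%, meaning over 50% inhibition versus plate controls; inconclusive = some replicates but at most half score below -50%; inactive = no replicate scores below -50%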;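 also: 0% = median DMSO wells and -100% = median GW8510 positive control wells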
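test system = GST-tagged human GSK3beta kinase, cell-free | reagent = 25 µM ATP with peptide substrate | dosing = one dose of 10 µM per compound | schedule = 60 min reaction, RT | detection = luminescent ADP-Glo measurement of ADP formed | control set = DMSO neutral wells and GW8510 at 20 µM as positive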
PolyA inh = inhibitors of polyadenylation in S. cerevisiae. S. cerevisiae SKY197-pL101 polyadenylation reporter, beta-gal luminescence; efflux-impaired pdr1/pdr3 knockout yeast; score 100 = 6 SD above DMSO. activity score, % at 12 µM. 300,000 tested, 0.02% active. AID 1875;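 active = lowest replicate activity score at least 50, where 100 means six control SD above control mean; inconclusive = lowest score under 50 but half or more replicates reach 50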;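 also: yeast exposed to compound for 9 h at 30 °C; higher score means more reporter readthrough which indicates perturbed polyadenylation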
* hit, by the source's call; ? = inconclusive; · = not tested or not shown. Hits are enriched below; roughly 0.6% of the tested compounds scored in any of these assays.

SMILES | STK33 inh | Efflux pump inh | GSK3A inh | GSK3beta inhib | PolyA inh
CC1(C)[C@@H](O)CC[C@]2(C)C3C(O)C=C4[C@H]5C[C@@](C)(C(=O)O)CC[C@]5(C)CC[C@]4(C)[C@]3(C)CC[C@@H]12 (stereo partly drawn) | 1 | 0 | -3 | 0 | 7
Cn1c(CC(=O)Nc2ccccc2)nnc1SCC(=O)Nc1ccc(N2CCOCC2)cc1 | -2 | 0 | 0 | 2 | -4
CC(NC(=O)c1ccccc1)c1ccc(Br)cc1 (stereo not drawn) | -1 | 0 | -1 | 0 | 24
COc1ccc(S(=O)(=O)NCC2CCCN(Cc3ccc(O)cc3)C2)cc1 (stereo not drawn) | -1 | 0 | 0 | -1 | -6
Cc1ccc(C(=O)c2no[n+]([O-])c2C(=O)c2ccc(C)cc2)cc1 | 1 | 0 | 2 | 3 | 100*
O=C1Nc2ccccc2/C1=N\N=C\c1ccc(O)c(O)c1 | 25 | 0 | 5 | 1 | -29
CCC(=O)Oc1ccc2c(c1)O/C(=C\c1ccco1)C2=O | -2 | 0 | 0 | 0 | 4
O=c1cc(-c2ccncc2)oc2ccccc12 | 8 | 0 | 58* | -41 | ·
O=C(c1cc(NC(=O)C23CC4CC(CC(C4)C2)C3)cc(NC(=O)C23CC4CC(CC(C4)C2)C3)c1)N1CCCCC1 | -2 | 1.1* | -3 | 1 | 12
COc1ccc(-n2c(C)c([N+](=O)[O-])c3ccc(O)c(CN4CCCCC4)c32)cc1 | 0 | 0 | 51* | 4 | -36
Cc1c(C(=O)Nc2nonc2-c2ccc(F)cc2)oc2ccc(F)cc12 | -2 | 0 | -8 | 6 | 103*
N#C/C(=C/C=C/c1ccccc1)C(=O)Nc1ccccc1 | 16* | 0 | 0 | · | -12
CCOc1ccc(S(=O)(=O)NCCC(=O)Nc2cccc(C(=O)OC)c2)cc1 | -1 | 0 | 0 | 0 | 15
COc1ccc(C(=O)NC2CCN(CC(=O)NCc3ccccc3F)CC2)cc1 | -1 | 0 | -1 | 0 | 0
CSc1nc(NCC(C)O)c2c3c(sc2n1)CN(C)CC3 (stereo not drawn) | 4 | 0 | 48 | -54* | 1
CNc1nc(Cl)c(SC)c(NCc2cccc(OC)c2)n1 | -1 | 0 | 1 | 3 | 1
COc1ccc(S(=O)(=O)NC2CCCC2)cc1Cl | -1 | 0 | 0 | -22 | 3
COc1ccccc1NC(=O)Nc1cnccn1 | 1 | 0 | -4 | 0 | 1
CC/C=C(/NC(C)=O)c1ccccc1 | 0 | 0 | -3 | · | ·
Cc1ccc(N2CCC(N3CCN(C)C(CCO)C3)CC2)cc1 (stereo not drawn) | 0 | 0 | -7 | 2 | -2
Cc1cc(N2CCN(c3ccccc3)CC2)n2c(n1)nc1ccccc12 | 1 | 0 | 56* | -1 | -5
COc1ccccc1Nc1nc(NCCCN(C)C)nc(N)c1[N+](=O)[O-] | 7 | 0 | 95* | -83* | 8
CCNc1nc(N)c(C(=O)c2ccc(Cl)s2)s1 | 8 | 0 | 98* | -90* | -12
CCCCCCCCCCCCCCCC[n+]1cccc2ccccc21 | 50* | 1.1* | 23 | · | ·
Cc1c(NS(=O)(=O)c2ccc(Cl)c(C(=O)OC(C)C(=O)NCc3ccco3)c2)c(=O)n(-c2ccccc2)n1C (stereo not drawn) | 0 | 0 | 0 | 4 | 5
SMILES | STK33 inh | Efflux pump inh | GSK3A inh | GSK3beta inhib | PolyA inh
COc1ccc(Nc2nc(N)c([N+](=O)[O-])c(NCCO)n2)cc1 | 21 | 0 | 75* | -53* | -4
N#CC1(C#N)C2=C(CCCC2)NC(c2ccccc2)C1(C#N)C#N (stereo not drawn) | 0 | 0 | 6 | 0 | 159*
Nc1nc(NCCO)nc(NCC2CCCO2)c1[N+](=O)[O-] (stereo not drawn) | 2 | 0 | 80* | 1 | -6
CCCN(CCC)S(=O)(=O)c1ccc(C(=O)NNc2nc(-c3ccccc3)c3cc(Br)ccc3n2)cc1 | -1 | 0 | -4 | 3 | 0
NC(=O)c1c(NC(=O)Cn2nc(C(=O)O)c3ccccc3c2=O)sc2c1CCC2 | 0 | 0 | 0 | 1 | 27
O=C(CN1C(=O)NC2(CCCCCC2)C1=O)Nc1ccccc1[N+](=O)[O-] | -2 | 0 | -4 | · | ·
CN(C)CCCNc1nc(N)c([N+](=O)[O-])c(NCCO)n1 | 0 | 0 | 50* | -25 | 14
CC(NCC(O)COCCC12CC3CC(CC(C3)C1)C2)c1ccccc1 (stereo not drawn) | 1 | 0 | · | 0 | -16
CCOc1ccc(-c2cc(C(=O)N3CCCC3)c3ccccc3n2)cc1 | -2 | 0 | -1 | 2 | 7
Cc1ccc(-c2nnc(Nc3ccc(CC(N)=O)cc3)c3ccccc23)cc1S(N)(=O)=O | 0 | 1.7* | 1 | 2 | -11
Cc1c(C#N)c(O)[nH]c(=O)c1N=Nc1ccc(S(N)(=O)=O)cc1 | 0 | 0 | 79* | -76* | -9
Oc1[nH]c2ccccc2c1C=Nc1ccc2c(c1)OCO2 | 26* | 0 | 16 | -32 | -32
CC12CCC(C1)C(C)(C)C2OC(=O)c1ccccc1C(=O)O (stereo not drawn) | -3 | 0 | -2 | 12 | 5
Cc1[nH]c(=O)c(C#N)c2c1CSC(C)(C)C2 | -2 | 0 | -3 | -1 | 0
O=C(CN1C(=O)NC2(CCCCCCC2)C1=O)NC1CCCc2ccccc21 (stereo not drawn) | 0 | 0 | -2 | 4 | -2
Cc1ccc(-c2nnn(CC(=O)N(CC(=O)NC3CCCC3)c3ccccc3F)n2)o1 | · | · | · | 4 | -11
COc1ccc2occ(C(=O)c3cccs3)c2c1 | 4 | 0 | 59* | -41 | -4
O/C=c1\ccc2cccc3nc(C(F)(F)F)nc1c23 | 1 | 3.0* | 0 | 6 | 30
CN(CCCC(=O)NCc1ccc2c(c1)OCO2)S(=O)(=O)c1ccc([N+](=O)[O-])cc1 | 0 | 0 | -1 | 0 | 0
O=C(O)Cc1ccc(N=Cc2c(O)ccc3ccccc23)cc1 | 50* | 0 | 2 | 0 | 1
CC(/C=N/NC(=O)c1nnn(-c2nonc2N)c1CN(C)C)=C\c1ccco1 | 0 | 0 | 50* | -5 | 8
COCCN(C(=O)CNC(=O)c1ccco1)C(C(=O)NC1CCCC1)c1ccc(F)cc1 (stereo not drawn) | -1 | 1 | -2 | 2 | 6
Cc1cc(C)c(S(=O)(=O)NCC23C=CC(O2)C2C(=O)N(c4ccccc4)C(=O)C23)c(C)c1 (stereo not drawn) | -5 | 0 | 2 | -5 | -10
Nc1nonc1-n1nnc(C(=O)N/N=C/c2ccccc2Cl)c1CN1CCOCC1 | 0 | 0 | 50* | -2 | 5
CCCc1ccc(/C=C2\C(=O)c3ccccc3C(O)=C2C(=O)OCC)cc1 | -1 | 1.9* | -2 | 3 | -15
COc1cc(/C=C2\Oc3cc(O)ccc3C2=O)ccc1O | -3 | 0 | 63* | -32 | ?
CNC(CC(=O)c1ccc([N+](=O)[O-])cc1)C(Cl)(Cl)Cl (stereo not drawn) | 0 | 9.4* | 0 | · | ·
